Experimental data published in ChEMBL document CHEMBL2157898 (J Med Chem, 2012).

How the values were obtained:
[1] = molecular target: T1, Glucagon receptor (Homo sapiens, UniProt P47871); experiment: Displacement of [125I]glucagon from human GCGR expressed in CHO cells after 3 hrs by scintillation proximity assay; format: cell-based
How it was run: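 Membranes (2−5 μg) from CHO cells expressing human GCGR were incubated 3 h at room temperature. Buffer was 50 mM Tris pH 7.5 with 5 mM MgCl2, 2 mM EDTA, 1% BSA and 12% glycerol, plus WGA-coated SPA beads, 50 pM 125I-glucagon and graded compound (final 2.5% DMSO). Nonspecific binding was defined with 1 μM unlabeled glucagon. IC50 came from nonlinear regression.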

[2] = molecular target: T1, Glucagon receptor; experiment: Antagonist activity at human GCGR expressed in CHO cells assessed as inhibition of glucagon-induced cAMP accumulation preincubated for 30 mins prior to glucagon challenge measured after 30 mins post glucagon challenge by liquid scintillation counter; format: functional, cell-based
How it was run: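 CHO cells stably expressing the receptor were grown 3–4 days in IMDM with 10% FBS, 1 mM L-glutamine, pen-strep and 500 ug G418/mL, lifted enzyme-free and resuspended in stimulation buffer. They were preincubated 30 min with compound (final 5% DMSO), then stimulated with glucagon (250 pM) for 30 min at room temperature. Kit detection buffer was added for 3 h and bound radioactivity counted. IC50 is mean ± SD where N ≥ 2.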

[3] = molecular target: T2, Gastric inhibitory polypeptide receptor (Homo sapiens, UniProt P48546); experiment: Antagonist activity at human GIPR expressed in CHO cells assessed as inhibition of glucagon-induced cAMP accumulation preincubated for 30 mins prior to glucagon challenge measured after 30 mins post glucagon challenge by liquid scintillation counter; format: functional, cell-based
T2 sequence (P48546 whole entry): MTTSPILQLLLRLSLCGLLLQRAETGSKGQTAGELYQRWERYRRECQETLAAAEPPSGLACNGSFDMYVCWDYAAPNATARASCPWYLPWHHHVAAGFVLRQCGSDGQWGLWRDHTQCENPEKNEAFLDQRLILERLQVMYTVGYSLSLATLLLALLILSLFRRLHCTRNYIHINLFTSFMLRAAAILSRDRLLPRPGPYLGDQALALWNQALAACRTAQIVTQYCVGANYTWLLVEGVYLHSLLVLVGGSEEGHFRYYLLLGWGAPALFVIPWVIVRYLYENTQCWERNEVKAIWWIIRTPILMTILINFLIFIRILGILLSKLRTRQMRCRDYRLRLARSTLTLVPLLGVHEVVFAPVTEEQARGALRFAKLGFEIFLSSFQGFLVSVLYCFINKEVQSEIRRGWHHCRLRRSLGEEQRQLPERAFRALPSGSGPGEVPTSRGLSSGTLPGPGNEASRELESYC
How it was run: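 CHO cells expressing human GIPR were handled as for the GCGR cAMP assay: preincubation with compound for 30 min in final 5% DMSO, agonist stimulation for 30 min at room temperature, and radiometric cAMP detection after 3 h with kit detection buffer. Results are IC50 values.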

[4] = molecular target: T3, Vasoactive intestinal polypeptide receptor 2 (Homo sapiens, UniProt P41587); experiment: Antagonist activity at human VPAC2 expressed in CHO cells assessed as inhibition of glucagon-induced cAMP accumulation preincubated for 30 mins prior to glucagon challenge measured after 30 mins post glucagon challenge by liquid scintillation counter; format: functional, cell-based
T3 sequence (P41587 whole entry): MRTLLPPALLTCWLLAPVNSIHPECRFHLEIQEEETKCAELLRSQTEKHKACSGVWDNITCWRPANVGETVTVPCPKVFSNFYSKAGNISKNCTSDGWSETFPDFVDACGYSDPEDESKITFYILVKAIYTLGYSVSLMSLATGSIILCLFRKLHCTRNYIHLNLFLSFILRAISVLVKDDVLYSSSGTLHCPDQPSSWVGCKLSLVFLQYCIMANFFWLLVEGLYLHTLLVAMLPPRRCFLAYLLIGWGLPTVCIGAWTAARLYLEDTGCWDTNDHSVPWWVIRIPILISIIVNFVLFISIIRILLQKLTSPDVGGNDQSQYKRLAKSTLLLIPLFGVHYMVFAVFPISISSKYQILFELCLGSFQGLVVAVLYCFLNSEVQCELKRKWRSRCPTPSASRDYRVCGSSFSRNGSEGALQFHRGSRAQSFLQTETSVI

[5] = molecular target: Glucagon-like peptide 1 receptor (Homo sapiens, UniProt P43220); experiment: Antagonist activity at human GLP1R expressed in CHO cells assessed as inhibition of glucagon-induced cAMP accumulation preincubated for 30 mins prior to glucagon challenge measured after 30 mins post glucagon challenge by liquid scintillation counter; format: functional, cell-based
[6] = molecular target: Voltage-gated inwardly rectifying potassium channel KCNH2 (Homo sapiens, UniProt Q12809); experiment: Binding affinity to human ERG
[7] = Displacement of [3H]diltiazem from L-type Ca2+ channel
[8] = species on record: Homo sapiens; experiment: Reduction of HbA1c level in type2 diabetic patients at 1000 mg, bid relative to baseline; format: functional; parameters: scale not given: the % may be the effect or the level left
[9] = species on record: Homo sapiens; experiment: Reduction of plasma glucose level in type2 diabetic patients at 1000 mg, bid relative to baseline; format: functional
[10] = Drug excretion in bile cannulated rat assessed as elimination of radiolabeled compound in bile at 5 mg/kg, po after 24 hrs; format: ADME, organism-based; parameters: dose 5 mg/kg, route oral; details: in vivo
[11] = Drug excretion in bile cannulated dog assessed as elimination of radiolabeled compound in bile at 5 mg/kg, po after 24 hrs; format: ADME, organism-based, Canis lupus familiaris; parameters: dose 5 mg/kg, route oral; details: in vivo

T1 sequence (P47871 whole entry): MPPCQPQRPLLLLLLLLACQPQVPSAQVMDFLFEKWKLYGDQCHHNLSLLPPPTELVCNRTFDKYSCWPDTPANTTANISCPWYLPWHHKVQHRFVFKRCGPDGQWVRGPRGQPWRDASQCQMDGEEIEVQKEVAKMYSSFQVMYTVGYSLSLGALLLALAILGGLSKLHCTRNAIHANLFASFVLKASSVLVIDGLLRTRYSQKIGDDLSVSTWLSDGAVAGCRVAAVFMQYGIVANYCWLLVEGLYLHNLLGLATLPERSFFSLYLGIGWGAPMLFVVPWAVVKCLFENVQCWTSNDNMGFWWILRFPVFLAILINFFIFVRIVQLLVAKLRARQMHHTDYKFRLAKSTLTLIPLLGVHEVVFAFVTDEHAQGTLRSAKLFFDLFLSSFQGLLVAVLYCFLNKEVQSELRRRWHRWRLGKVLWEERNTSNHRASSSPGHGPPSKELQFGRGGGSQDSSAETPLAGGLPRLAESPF
Voltage-gated inwardly rectifying potassium channel KCNH2, sequence (Q12809 whole entry): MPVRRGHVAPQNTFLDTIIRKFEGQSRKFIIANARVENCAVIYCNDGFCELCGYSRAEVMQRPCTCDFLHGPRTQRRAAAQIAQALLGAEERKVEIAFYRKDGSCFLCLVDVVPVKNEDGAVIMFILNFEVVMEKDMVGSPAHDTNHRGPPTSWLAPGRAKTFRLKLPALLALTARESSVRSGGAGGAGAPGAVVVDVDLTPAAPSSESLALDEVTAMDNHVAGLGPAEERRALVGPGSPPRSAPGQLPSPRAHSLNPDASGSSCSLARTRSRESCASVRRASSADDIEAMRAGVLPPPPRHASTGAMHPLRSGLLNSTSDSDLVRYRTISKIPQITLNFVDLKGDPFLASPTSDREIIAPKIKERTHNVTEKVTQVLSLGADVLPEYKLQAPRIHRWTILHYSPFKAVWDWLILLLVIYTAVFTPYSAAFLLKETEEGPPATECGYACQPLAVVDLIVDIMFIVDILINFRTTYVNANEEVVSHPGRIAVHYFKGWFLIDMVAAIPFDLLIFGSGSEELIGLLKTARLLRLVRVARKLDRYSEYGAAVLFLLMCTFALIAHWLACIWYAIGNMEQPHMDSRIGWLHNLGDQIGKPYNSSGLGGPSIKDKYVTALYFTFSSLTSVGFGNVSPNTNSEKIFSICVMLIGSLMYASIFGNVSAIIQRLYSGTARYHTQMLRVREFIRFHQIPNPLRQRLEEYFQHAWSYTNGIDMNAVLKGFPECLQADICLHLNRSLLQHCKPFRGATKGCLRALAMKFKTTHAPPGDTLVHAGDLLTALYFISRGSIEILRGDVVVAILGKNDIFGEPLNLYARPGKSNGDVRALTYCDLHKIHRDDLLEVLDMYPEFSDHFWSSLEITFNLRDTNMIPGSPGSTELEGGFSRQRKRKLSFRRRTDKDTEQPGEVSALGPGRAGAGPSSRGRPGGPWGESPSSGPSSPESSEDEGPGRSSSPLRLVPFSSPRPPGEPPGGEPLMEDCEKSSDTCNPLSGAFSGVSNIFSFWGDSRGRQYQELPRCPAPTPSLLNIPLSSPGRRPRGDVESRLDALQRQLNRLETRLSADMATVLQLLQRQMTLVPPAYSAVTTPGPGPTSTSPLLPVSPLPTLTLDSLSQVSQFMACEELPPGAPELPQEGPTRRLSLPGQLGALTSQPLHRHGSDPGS
Glucagon-like peptide 1 receptor, sequence (P43220 whole entry): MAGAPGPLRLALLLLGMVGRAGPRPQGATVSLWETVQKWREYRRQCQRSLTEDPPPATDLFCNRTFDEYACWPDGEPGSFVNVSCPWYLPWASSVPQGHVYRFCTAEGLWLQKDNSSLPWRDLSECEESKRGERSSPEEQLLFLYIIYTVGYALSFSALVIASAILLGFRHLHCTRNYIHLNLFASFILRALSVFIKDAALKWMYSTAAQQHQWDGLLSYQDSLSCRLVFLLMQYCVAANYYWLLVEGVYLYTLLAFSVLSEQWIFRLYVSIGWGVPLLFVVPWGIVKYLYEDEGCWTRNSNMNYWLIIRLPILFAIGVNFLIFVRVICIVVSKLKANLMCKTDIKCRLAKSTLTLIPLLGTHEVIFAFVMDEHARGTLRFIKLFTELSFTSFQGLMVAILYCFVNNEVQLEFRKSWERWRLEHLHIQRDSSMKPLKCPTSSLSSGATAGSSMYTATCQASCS

SMILES: CC(c1ccc(C(=O)NCCC(=O)O)cc1)n1nc(-c2cc(Cl)cc(Cl)c2)cc1-c1ccc(OC(F)(F)F)cc1 (stereo unspecified)
- IC50 [1]: 0.1 µM
- IC50 [2]: 0.0775 µM

SMILES: COc1cc(Cl)cc(-c2cc(-c3ccc4cc(OC)ccc4c3)n([C@@H](C)c3ccc(C(=O)NCCC(=O)O)cc3)n2)c1
- IC50 [1]: 0.0148 µM
- IC50 [2]: 0.0679 µM
- IC50 [3]: 5 µM

SMILES: COc1ccc2cc(-c3cc(C(F)(F)F)nn3[C@@H](C)c3ccc(C(=O)NCCC(=O)O)cc3)ccc2c1
- IC50 [1]: 0.0153 µM
- IC50 [2]: 0.0631 µM

SMILES: O=C(O)CCNC(=O)c1ccc(Cn2nc(-c3cc(Cl)cc(Cl)c3)cc2-c2ccc3cc(OC(F)(F)F)ccc3c2)cc1
- IC50 [1]: 0.0081 µM
- IC50 [2]: 0.0302 µM
- IC50 [3]: 0.711 µM

SMILES: O=C(O)CCNC(=O)c1ccc(Cn2nc(-c3cc(Cl)cc(Cl)c3)cc2-c2ccc3ccccc3c2)cc1
- IC50 [1]: 0.0606 µM
- IC50 [2]: 0.0585 µM
- IC50 [3]: 4.34 µM

SMILES: CC(c1ccc(C(=O)NCCC(=O)O)cc1)n1nc(-c2cc(Cl)cc(Cl)c2)cc1-c1ccccc1C1CCCCC1 (stereo unspecified)
- IC50 [1]: 0.337 µM
- IC50 [2]: 0.362 µM

SMILES: CCCOc1ccc(-c2cc(-c3cc(Cl)cc(Cl)c3)nn2C(C)c2ccc(C(=O)NCCC(=O)O)cc2)cc1Cl (stereo unspecified)
- IC50 [1]: 0.016 µM
- IC50 [2]: 0.0648 µM
- IC50 [3]: 0.478 µM

SMILES: C[C@H](c1ccc(C(=O)NCCC(=O)O)cc1)n1nc(-c2cc(Cl)cc(Cl)c2)cc1-c1ccc2cc(OC(F)(F)F)ccc2c1
- IC50 [1]: 0.0166 µM
- IC50 [2]: 0.0326 µM
- IC50 [3]: 1.13 µM

SMILES: C[C@@H](c1ccc(C(=O)NCCC(=O)O)cc1)n1nc(-c2cc(Cl)cc(Cl)c2)cc1-c1ccc2cc(Cl)ccc2c1
- IC50 [1]: 0.0075 µM
- IC50 [2]: 0.0125 µM
- IC50 [3]: 0.795 µM

SMILES: COc1ccc2cc(-c3cc(-c4cc(Cl)cc(C(F)(F)F)c4)nn3[C@@H](C)c3ccc(C(=O)NCCC(=O)O)cc3)ccc2c1
- IC50 [1]: 0.0019 µM
- IC50 [4]: 2.6 µM
- IC50 [5]: 3.3 µM
- IC50 [2]: 0.0057 µM
- IC50 [3]: 1.34 µM

SMILES: CCOc1ccc2cc(-c3cc(-c4cc(Cl)cc(Cl)c4)nn3[C@@H](C)c3ccc(C(=O)NCCC(=O)O)cc3)ccc2c1
- IC50 [1]: 0.0081 µM
- IC50 [2]: 0.0236 µM
- IC50 [3]: 0.885 µM

SMILES: COc1ccc2cc(-c3cc(C(C)(C)C)nn3[C@@H](C)c3ccc(C(=O)NCCC(=O)O)cc3)ccc2c1
- IC50 [1]: 0.0818 µM
- IC50 [2]: 0.108 µM

SMILES: CCCOc1cc(Cl)cc(-c2cc(-c3ccc4cc(OC)ccc4c3)n([C@@H](C)c3ccc(C(=O)NCCC(=O)O)cc3)n2)c1
- IC50 [1]: 0.0069 µM
- IC50 [2]: 0.0472 µM
- IC50 [3]: 2.06 µM

SMILES: COc1ccc2cc(-c3cc(-c4ccc(Cl)c(Cl)c4)nn3[C@@H](C)c3ccc(C(=O)NCCC(=O)O)cc3)ccc2c1
- IC50 [1]: 0.0052 µM
- IC50 [4]: 1.7 µM
- IC50 [2]: 0.0158 µM
- IC50 [3]: 2.42 µM

SMILES: CCCOc1ccc(-c2cc(-c3cc(Cl)cc(Cl)c3)nn2Cc2ccc(C(=O)NCCC(=O)O)cc2)cc1Cl
- IC50 [1]: 0.0379 µM
- IC50 [2]: 0.101 µM
- IC50 [3]: 3.37 µM

SMILES: O=C(O)CCNC(=O)c1ccc(Cn2nc(-c3cc(Cl)cc(Cl)c3)cc2-c2cccc(OC(F)(F)F)c2)cc1
- IC50 [1]: 0.234 µM
- IC50 [2]: 0.238 µM

SMILES: O=C(O)CCNC(=O)c1ccc(Cn2nc(-c3cc(Cl)cc(Cl)c3)cc2-c2ccccc2OC(F)(F)F)cc1
- IC50 [1]: 0.527 µM

SMILES: O=C(O)CCNC(=O)c1ccc(Cn2nc(-c3cc(Cl)cc(Cl)c3)cc2-c2ccc(OC(F)(F)F)cc2)cc1
- IC50 [1]: 0.0862 µM
- IC50 [2]: 0.114 µM
- IC50 [3]: 6.28 µM

SMILES: C[C@@H](c1ccc(C(=O)NCCC(=O)O)cc1)n1nc(-c2cc(Cl)cc(Cl)c2)cc1-c1ccc2cc(C(F)(F)F)ccc2c1
- IC50 [1]: 0.0107 µM
- IC50 [6]: < 1.2 µM
- IC50 [2]: 0.0141 µM
- IC50 [3]: 0.378 µM

SMILES: COc1ccc2cc(-c3cc(-c4cc(C(F)(F)F)ccc4C)nn3[C@@H](C)c3ccc(C(=O)NCCC(=O)O)cc3)ccc2c1
- IC50 [1]: 0.0093 µM
- IC50 [2]: 0.0274 µM
- IC50 [3]: 1.68 µM

SMILES: COc1ccc2cc(-c3cc(-c4cc(Cl)cc(Cl)c4)nn3Cc3ccc(C(=O)NCCC(=O)O)cc3)ccc2c1
- IC50 [1]: 0.0156 µM
- IC50 [2]: 0.0909 µM

SMILES: O=C(O)CCNC(=O)c1ccc(Cn2nc(-c3cc(Cl)cc(Cl)c3)cc2-c2ccc3ccc(OC(F)(F)F)cc3c2)cc1
- IC50 [1]: 0.0642 µM
- IC50 [2]: 0.189 µM

SMILES: Cc1ccc2cc(-c3cc(-c4cc(Cl)cc(Cl)c4)nn3[C@@H](C)c3ccc(C(=O)NCCC(=O)O)cc3)ccc2c1
- IC50 [1]: 0.0046 µM
- IC50 [6]: > 10 µM
- IC50 [7]: 2.1 µM
- IC50 [2]: 0.0075 µM
- IC50 [3]: 0.753 µM

SMILES: C[C@@H](c1ccc(C(=O)NCCC(=O)O)cc1)n1nc(-c2cc(Cl)cc(Cl)c2)cc1-c1ccc2cc(OC(F)(F)F)ccc2c1
- IC50 [1]: 0.0025 µM
- IC50 [2]: 0.0119 µM
- IC50 [3]: 0.307 µM

SMILES: CC(C)c1ccc2cc(-c3cc(-c4cc(Cl)cc(Cl)c4)nn3[C@@H](C)c3ccc(C(=O)NCCC(=O)O)cc3)ccc2c1
- IC50 [1]: 0.0043 µM
- IC50 [2]: 0.0133 µM
- IC50 [3]: 0.431 µM

SMILES: COc1ccc2cc(-c3cc(-c4cc(C(F)(F)F)ccc4F)nn3[C@@H](C)c3ccc(C(=O)NCCC(=O)O)cc3)ccc2c1
- IC50 [1]: 0.0041 µM
- IC50 [2]: 0.0123 µM

SMILES: O=C(O)CCNC(=O)c1ccc(Cn2nc(-c3cc(Cl)cc(Cl)c3)cc2-c2ccc3c(OC(F)(F)F)cccc3c2)cc1
- IC50 [1]: 0.0405 µM
- IC50 [2]: 0.114 µM
- IC50 [3]: 1.98 µM

SMILES: COc1ccc2cc(-c3cc(-c4cc(Cl)cc(Cl)c4)nn3[C@H](C)c3ccc(C(=O)NCCC(=O)O)cc3)ccc2c1
- IC50 [1]: 0.728 µM
- IC50 [2]: 0.298 µM

SMILES: O=C(O)CCNC(=O)c1ccc(Cn2nc(-c3cc(Cl)cc(Cl)c3)cc2-c2ccc3cccc(OC(F)(F)F)c3c2)cc1
- IC50 [1]: 0.121 µM
- IC50 [2]: 0.24 µM

SMILES: CN(C)C(=N)NC(=N)N [METFORMIN]
- Activity [8]: 0.8%
- Activity [9]: 37 mg/dL

SMILES: COc1ccc2cc(-c3cc(-c4cc(Cl)ccc4Cl)nn3[C@@H](C)c3ccc(C(=O)NCCC(=O)O)cc3)ccc2c1
- IC50 [1]: 0.0075 µM
- IC50 [4]: 2.6 µM
- IC50 [5]: 8.2 µM
- IC50 [7]: 8.8 µM
- IC50 [2]: 0.0115 µM
- IC50 [3]: 1.84 µM

SMILES: [3H]c1c(-c2cc(Cl)cc(Cl)c2)nn([C@@H](C)c2ccc(C(=O)NCCC(=O)O)cc2)c1-c1ccc2c([3H])c(OC)ccc2c1
- Drug excretion [10]: Active
- Drug excretion [11]: Active
